Reference: ChEMBL document CHEMBL5512642, “Novel triterpenoid pyrones, phthalimides and phthalates are selectively cytotoxic in CCRF-CEM cancer cells - Synthesis, potency, and mitochondrial mechanism of action” (Eur J Med Chem, 2024)
Active and inactive are the calls of the source. The calls are words filed in the database; no cut-off is given here.

Experiments:
CCRF-CEM [1] = assay: Cytotoxicity against human CCRF-CEM cells assessed as reduction in cell viability incubated for 72 hrs by MTS assay; format: functional, cell-based
[2] = Plasma protein binding in human assessed as fraction bound at 10 uM by rapid equilibrium dialysis based RF-MS analysis; format: ADME, cell-free; settings: read-out: PPB (converted)
Outline: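 Human plasma protein binding measured by equilibrium dialysis and reported as percent fraction bound. Run in triplicate.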

[3] = Cytotoxicity against human K562-Tax cells assessed as reduction in cell viability incubated for 72 hrs by MTS assay; format: functional, cell-based
CCRF-CEM [4] = assay: Induction of apoptosis in human CCRF-CEM cells assessed as viable cells at 1 time IC50 incubated for 24 hrs by Annexin V and propidium iodide staining based flow cytometry analysis (reference value: 98%); format: functional
CCRF-CEM [5] = assay: Induction of apoptosis in human CCRF-CEM cells assessed as necrotic cells at 5 time IC50 incubated for 24 hrs by Annexin V and propidium iodide staining based flow cytometry analysis (reference value: 0.; format: functional
CCRF-CEM [6] = assay: Induction of apoptosis in human CCRF-CEM cells assessed as reduction in caspase-3 expression at 5 time of IC50 incubated for 24 hrs by Western blot analysis; format: functional, cell-based
Outline: (§1)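 Lysate 20 µg protein per lane on SDS-PAGE, transferred to nitrocellulose, blocked in 5% BSA/TBS-Tween. Probed overnight at 4 °C with anti-caspase-3, Bcl-2, Bcl-XL, β-actin, then HRP secondary 1 h. ECL chemiluminescence detection.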

CCRF-CEM [7] = assay: Induction of apoptosis in human CCRF-CEM cells assessed as early apoptotic cells at 1 time IC50 incubated for 24 hrs by Annexin V and propidium iodide staining based flow cytometry analysis (reference value: 1.4%); format: functional
K562 = assay: Cytotoxicity against human K562 cells assessed as reduction in cell viability incubated for 72 hrs by MTS assay; format: functional, cell-based; settings: K562, 72 h
A549 = assay: Cytotoxicity against human A549 cells assessed as reduction in cell viability incubated for 72 hrs by MTS assay; format: functional, cell-based; settings: A549, 72 h
CCRF-CEM [8] = assay: Induction of apoptosis in human CCRF-CEM cells assessed as late apoptotic cells at 1 time IC50 incubated for 24 hrs by Annexin V and propidium iodide staining based flow cytometry analysis (reference value: 0.5%); format: functional
CCRF-CEM [9] = assay: Induction of apoptosis in human CCRF-CEM cells assessed as reduction in Bcl-XL expression at 5 time of IC50 incubated for 24 hrs by Western blot analysis; format: functional, cell-based; outline: as §1
CCRF-CEM [10] = assay: Induction of apoptosis in human CCRF-CEM cells assessed as early apoptotic cells at 5 time IC50 incubated for 24 hrs by Annexin V and propidium iodide staining based flow cytometry analysis (reference value: 1.4%); format: functional
[11] = Stability in human plasma assessed as compound remaining measured 120 mins by RF-MS analysis; format: ADME, cell-free; settings: read-out: Stability
Outline: (§2)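 Compounds incubated in human plasma in vitro for up to 2 h. Percent remaining sampled at 15, 30, 60 and 120 min. Run in triplicate.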

CCRF-CEM [12] = assay: Induction of mitochondrial membrane potential loss in human CCRF-CEM cells assessed as cells with depolarized mitochondria (P2 gate) by measuring green fluorescence intensity at 1 time IC50 incubated for 24 hrs by JC-1 staining based flow cytometry (reference value: 2.1%)
HCT-116 = assay: Cytotoxicity against human HCT-116 cells assessed as reduction in cell viability incubated for 72 hrs by MTS assay; format: functional, cell-based; settings: HCT-116, 72 h
[13] = Metabolic stability in human liver microsomes assessed as compound remaining at measured at 60 mins in presence of NADPH by RF-MS analysis; format: ADME, Microsome; settings: read-out: Stability
Outline: (§3)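 Human liver microsomes with NADPH cofactor to assess phase I oxidation. Compound remaining sampled at 15, 30 and 60 min; intrinsic clearance derived and categorized. Run in triplicate.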

[14] = Metabolic stability in human liver microsomes assessed as compound remaining at measured at 15 mins in presence of NADPH by RF-MS analysis; format: ADME, Microsome; settings: read-out: Stability; outline: as §3
[15] = Cytotoxicity against human MRC5 cells assessed as reduction in cell viability incubated for 72 hrs by MTS assay; format: toxicity, cell-based
[16] = Stability in human plasma assessed as compound remaining measured 30 mins by RF-MS analysis; format: ADME, cell-free; settings: read-out: Stability; outline: as §2
CCRF-CEM [17] = assay: Induction of apoptosis in human CCRF-CEM cells assessed as necrotic cells at 1 time IC50 incubated for 24 hrs by Annexin V and propidium iodide staining based flow cytometry analysis (reference value: 0.1%); format: functional
[18] = Apparent permeability of the compound across apical to basolateral side in MDCK-MDR1 cells assessed as compound recovery at 10 uM incubated for 1 hr by RF-MS analysis; format: ADME, cell-based, Canis lupus familiaris; settings: dog, read-out: Activity
Outline: (§4)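 Caco-2 and MDCK-MDR1 monolayers; transport measured in both directions, apical→basolateral and basolateral→apical. Efflux ratio taken from the two directions; ER > 2 counted as active efflux. Compound recovery reported. Cell-based permeability runs done in duplicate.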

[19] = Apparent permeability of the compound in MDCK-MDR1 cells at 10 uM incubated for 1 hr by RF-MS analysis; format: ADME, cell-based, Canis lupus familiaris; settings: dog; outline: as §4
CCRF-CEM [20] = assay: Induction of mitochondrial membrane potential loss in human CCRF-CEM cells assessed as cells with depolarized mitochondria (P2 gate) by measuring green fluorescence intensity at 5 time IC50 incubated for 24 hrs by JC-1 staining based flow cytometry (reference value: 2.1%)
[21] = Apparent permeability of the compound in human Caco-2 cells; format: ADME, cell-based; outline: as §4
CEM-DNR = assay: Cytotoxicity against human CEM-DNR cells assessed as reduction in cell viability incubated for 72 hrs by MTS assay; format: functional, cell-based
U2OS = assay: Cytotoxicity against human U2OS cells assessed as reduction in cell viability incubated for 72 hrs by MTS assay; format: functional, cell-based
CCRF-CEM [22] = assay: Induction of apoptosis in human CCRF-CEM cells assessed as reduction in Bcl-2 expression at 5 time of IC50 incubated for 24 hrs by Western blot analysis; format: functional, cell-based; outline: as §1
[23] = Cytotoxicity against human BJ cells assessed as reduction in cell viability incubated for 72 hrs by MTS assay; format: toxicity, cell-based
CCRF-CEM [24] = assay: Induction of apoptosis in human CCRF-CEM cells assessed as viable cells at 5 time IC50 incubated for 24 hrs by Annexin V and propidium iodide staining based flow cytometry analysis (reference value: 98%); format: functional
CCRF-CEM [25] = assay: Induction of apoptosis in human CCRF-CEM cells assessed as late apoptotic cells at 5 time IC50 incubated for 24 hrs by Annexin V and propidium iodide staining based flow cytometry analysis (reference value: 0.5%); format: functional
HCT 116 TP53(-/-) = assay: Cytotoxicity against human HCT116-p53-null cells assessed as reduction in cell viability incubated for 72 hrs by MTS assay; format: functional, cell-based
[26] = Apparent permeability of the compound across apical to basolateral side in human Caco-2 cells assessed as compound recovery; format: ADME, cell-based; settings: read-out: Activity; outline: as §4
[27] = Stability in human plasma assessed as compound remaining measured 60 mins by RF-MS analysis; format: ADME, cell-free; settings: read-out: Stability; outline: as §2
[28] = Stability in human plasma assessed as compound remaining measured 15 mins by RF-MS analysis; format: ADME, cell-free; settings: read-out: Stability; outline: as §2
[29] = Efflux ratio of apparent permeability across basolateral to apical side over apical to basolateral side in MDCK-MDR1 cells; format: ADME, cell-based, Canis lupus familiaris; settings: dog; outline: as §4
[30] = Efflux ratio of apparent permeability across basolateral to apical side over apical to basolateral side in human Caco-2 cells; format: ADME, cell-based; outline: as §4
[31] = Metabolic stability in human liver microsomes assessed as compound remaining at measured at 30 mins in presence of NADPH by RF-MS analysis; format: ADME, Microsome; settings: read-out: Stability; outline: as §3

Row | fraction unbound at 10 µM [2] | remaining at 2 h [11] [%] | remaining at 1 h [13] [%] | remaining at 0.25 h [14] [%] | remaining at 0.5 h [16] [%] | Compound | IC50 (CCRF-CEM [1]) [µM] | IC50 [3] [µM] | Activity (CCRF-CEM [4]) [%] | Activity (CCRF-CEM [5]) [%] | Activity (CCRF-CEM [6]) | Activity (CCRF-CEM [7]) [%] | IC50 (K562) [µM] | IC50 (A549) [µM] | Activity (CCRF-CEM [8]) [%] | Activity (CCRF-CEM [9]) | Activity (CCRF-CEM [10]) [%] | Activity (CCRF-CEM [12]) [%] | IC50 (HCT-116) [µM] | IC50 at 72 h [15] [µM] | Activity (CCRF-CEM [17]) [%] | further results
1 | 0.273 | 101 | 79 | 99 | 92.7 | C=C(C)[C@@H]1CC[C@]2(C(=O)O)CC[C@]3(C)[C@H](CC[C@@H]4[C@@]5(C)CC6=C(C7C(=O)N(c8ccccc8)C(=O)C7C=C6C(F)(F)F)C(C)(C)[C@@H]5CC[C@]43C)[C@@H]12 (stereo partly specified) | 4.2 | 9.7 | 92.5 | 0.1 | Active | 4.3 | 25 | 9.7 | 3.2 | Active | 5.2 | 2 | 7.8 | 28 | 0 | recovery at 1 h, 10 µM [18]: 94.1%; Papp at 1 h, 10 µM [19]: 0.1 ×10⁻⁶ cm/s; Activity (CCRF-CEM [20]): 2.6%; Papp [21]: 0.04 ×10⁻⁶ cm/s; IC50 (CEM-DNR): 20 µM; IC50 (U2OS): 7.6 µM; Activity (CCRF-CEM [22]): Active; IC50 at 72 h [23]: > 50 µM; Activity (CCRF-CEM [24]): 91.8%; Activity (CCRF-CEM [25]): 2.9%; IC50 (HCT 116 TP53(-/-)): 12 µM; recovery [26]: 86%; remaining at 1 h [27]: 95.8%; remaining at 0.25 h [28]: 100%
2 | 0.292 | 94.2 | 45 | 82 | 99.6 | C[C@H]1[C@H](C)CC[C@]2(C(=O)O)CC[C@]3(C)C(=CC[C@@H]4[C@@]5(C)CC6=C(C7C(=O)N(c8ccccc8)C(=O)C7C=C6C(F)(F)F)C(C)(C)[C@@H]5CC[C@]43C)[C@H]12 (stereo partly specified) | 4.3 | 23 | 93.6 | 0 | Active | 3.6 | 21 | 18 | 2.8 | Active | 10.9 | 0.6 | 13 | > 50 | 0 | efflux ratio [29]: 8.17; efflux ratio [30]: 41.8; recovery at 1 h, 10 µM [18]: 60.5%; Papp at 1 h, 10 µM [19]: 0.33 ×10⁻⁶ cm/s; Activity (CCRF-CEM [20]): 11.8%; Papp [21]: 0.12 ×10⁻⁶ cm/s; IC50 (CEM-DNR): > 50 µM; IC50 (U2OS): 19 µM; Activity (CCRF-CEM [22]): Active; IC50 at 72 h [23]: 10 µM; remaining at 0.5 h [31]: 64%; Activity (CCRF-CEM [24]): 82.2%; Activity (CCRF-CEM [25]): 6.9%; IC50 (HCT 116 TP53(-/-)): 12 µM; recovery [26]: 69.2%; remaining at 1 h [27]: 102%; remaining at 0.25 h [28]: 102%
